Data from ChEMBL document CHEMBL3108692, “Potent Targeting of the STAT3 Protein in Brain Cancer Stem Cells: A Promising Route for Treating Glioblastoma” (ACS Med Chem Lett, 2013).
Calls of active or inactive are those of the source. The calls are words filed in the database; no cut-off is given here.

Tests used:
[1] = biological target: Signal transducer and activator of transcription 3 (Homo sapiens, UniProt P40763); test: Competitive binding affinity to STAT3 SH2 domain (unknown origin) assessed as inhibition of interaction with FAMpYLPQTV after 15 to 30 mins by fluorescent polarization assay
Sequence of Signal transducer and activator of transcription 3 (P40763 whole entry, the tested form may be a part): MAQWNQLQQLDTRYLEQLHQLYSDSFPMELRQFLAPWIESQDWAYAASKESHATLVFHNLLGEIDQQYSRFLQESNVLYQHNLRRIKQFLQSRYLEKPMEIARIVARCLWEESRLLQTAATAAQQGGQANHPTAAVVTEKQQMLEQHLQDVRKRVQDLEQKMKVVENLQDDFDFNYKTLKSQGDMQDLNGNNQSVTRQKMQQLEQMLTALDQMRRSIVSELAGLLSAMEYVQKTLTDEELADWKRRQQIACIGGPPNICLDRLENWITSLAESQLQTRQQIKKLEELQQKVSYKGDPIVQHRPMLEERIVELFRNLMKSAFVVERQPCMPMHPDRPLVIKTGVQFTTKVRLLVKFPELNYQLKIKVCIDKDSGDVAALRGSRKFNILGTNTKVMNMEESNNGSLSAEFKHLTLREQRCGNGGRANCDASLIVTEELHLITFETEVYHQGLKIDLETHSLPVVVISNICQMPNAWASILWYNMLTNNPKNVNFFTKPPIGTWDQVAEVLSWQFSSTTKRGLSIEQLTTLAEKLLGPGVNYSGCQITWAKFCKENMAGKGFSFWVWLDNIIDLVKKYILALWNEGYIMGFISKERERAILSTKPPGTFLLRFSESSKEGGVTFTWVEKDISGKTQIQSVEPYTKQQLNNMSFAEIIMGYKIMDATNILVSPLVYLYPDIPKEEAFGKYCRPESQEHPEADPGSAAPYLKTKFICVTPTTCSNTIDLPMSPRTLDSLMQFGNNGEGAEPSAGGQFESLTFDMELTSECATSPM

[2] = Cytotoxicity against human 73EF cells assessed as cell viability after 3 days by Alamar Blue assay; conditions: 72 h
cells = conditions: Homo sapiens, 72 h
[3] = Cytotoxicity against human 67EF cells assessed as cell viability after 3 days by Alamar Blue assay; conditions: 72 h
[4] = Cytotoxicity against human 30M cells assessed as cell viability after 3 days by Alamar Blue assay; conditions: 72 h
[5] = Cytotoxicity against human 25EF cells assessed as cell viability after 3 days by Alamar Blue assay; conditions: 72 h
[6] = Cytotoxicity against human 84EF cells assessed as cell viability after 3 days by Alamar Blue assay; conditions: 72 h
[7] = biological target: Proto-oncogene tyrosine-protein kinase Src (Homo sapiens) (UniProt P12931); test: Inhibition of c-Src (unknown origin) at 5 uM after 120 mins relative to control
Sequence of Proto-oncogene tyrosine-protein kinase Src (Homo sapiens) (P12931 2-536 limits assumed): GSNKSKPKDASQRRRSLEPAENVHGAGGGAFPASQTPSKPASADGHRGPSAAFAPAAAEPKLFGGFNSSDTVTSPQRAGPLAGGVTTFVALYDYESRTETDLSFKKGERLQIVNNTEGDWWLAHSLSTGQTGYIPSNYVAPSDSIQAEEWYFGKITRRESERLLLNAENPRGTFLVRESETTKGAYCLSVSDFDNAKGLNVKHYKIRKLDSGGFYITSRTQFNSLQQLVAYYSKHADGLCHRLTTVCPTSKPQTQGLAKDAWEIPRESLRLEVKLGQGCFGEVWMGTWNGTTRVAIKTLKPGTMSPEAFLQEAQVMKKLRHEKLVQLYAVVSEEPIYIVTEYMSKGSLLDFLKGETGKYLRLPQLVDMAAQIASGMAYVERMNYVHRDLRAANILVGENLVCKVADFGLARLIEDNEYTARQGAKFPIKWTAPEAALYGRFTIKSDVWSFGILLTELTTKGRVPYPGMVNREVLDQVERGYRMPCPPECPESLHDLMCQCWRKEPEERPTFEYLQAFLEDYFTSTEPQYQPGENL

[8] = biological target: Tyrosine-protein kinase JAK2 (Homo sapiens) (UniProt O60674); test: Inhibition of JAK2 in human 147EF cells after 6 hrs by Western blotting analysis; assay type: cell-based
Sequence of Tyrosine-protein kinase JAK2 (Homo sapiens) (O60674 whole entry): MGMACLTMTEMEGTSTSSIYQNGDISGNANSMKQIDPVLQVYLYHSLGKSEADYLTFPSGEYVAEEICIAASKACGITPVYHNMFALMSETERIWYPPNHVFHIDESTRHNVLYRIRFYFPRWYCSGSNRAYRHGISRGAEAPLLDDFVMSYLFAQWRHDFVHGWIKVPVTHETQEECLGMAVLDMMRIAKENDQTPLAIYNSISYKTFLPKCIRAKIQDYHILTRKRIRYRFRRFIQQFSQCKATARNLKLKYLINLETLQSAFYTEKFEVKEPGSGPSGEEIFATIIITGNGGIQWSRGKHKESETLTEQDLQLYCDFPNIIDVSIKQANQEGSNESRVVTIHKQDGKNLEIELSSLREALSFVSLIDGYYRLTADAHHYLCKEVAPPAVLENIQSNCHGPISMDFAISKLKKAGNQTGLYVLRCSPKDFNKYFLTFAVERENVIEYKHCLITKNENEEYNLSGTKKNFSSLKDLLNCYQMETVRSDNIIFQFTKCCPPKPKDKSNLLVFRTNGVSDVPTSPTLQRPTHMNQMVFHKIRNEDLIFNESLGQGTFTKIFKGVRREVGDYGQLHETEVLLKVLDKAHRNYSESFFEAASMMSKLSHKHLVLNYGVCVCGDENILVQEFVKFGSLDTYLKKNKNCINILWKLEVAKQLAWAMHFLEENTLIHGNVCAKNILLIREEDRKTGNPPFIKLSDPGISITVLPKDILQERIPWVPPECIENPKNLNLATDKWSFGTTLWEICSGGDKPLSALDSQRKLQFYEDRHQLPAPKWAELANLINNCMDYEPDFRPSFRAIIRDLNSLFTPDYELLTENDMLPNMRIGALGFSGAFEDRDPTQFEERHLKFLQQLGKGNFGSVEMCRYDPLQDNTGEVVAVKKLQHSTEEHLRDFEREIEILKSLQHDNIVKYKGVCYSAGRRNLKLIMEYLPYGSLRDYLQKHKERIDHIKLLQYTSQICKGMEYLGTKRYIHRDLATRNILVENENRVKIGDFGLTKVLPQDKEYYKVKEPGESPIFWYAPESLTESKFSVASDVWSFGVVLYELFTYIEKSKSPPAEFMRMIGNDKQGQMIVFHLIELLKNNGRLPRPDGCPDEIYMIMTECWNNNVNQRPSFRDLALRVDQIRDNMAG

[9] = biological target: Tyrosine-protein kinase JAK2 (Homo sapiens) (UniProt O60674); test: Inhibition of JAK2 (unknown origin) at 5 uM after 120 mins relative to control
[10] = biological target: Mitogen-activated protein kinase 3 (Homo sapiens) (UniProt P27361); test: Inhibition of ERK1 (unknown origin) at 5 uM after 120 mins
[11] = Cytotoxicity against HF2006 cells assessed as cell viability at 5 uM after 3 days by Alamar Blue assay; assay type: cell-based; conditions: human, 72 h
Procedure, shortened: (§1)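 Normal human fetal astrocytes (healthy, non-tumor cells) were exposed to compounds at concentrations up to 5 μM, with viability as the cytotoxicity read-out.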

[12] = biological target: Proto-oncogene tyrosine-protein kinase Src (Homo sapiens) (UniProt P12931); test: Inhibition of Src in human 147EF cells after 6 hrs by Western blotting analysis; assay type: cell-based
[13] = biological target: Tyrosine-protein kinase JAK1 (Homo sapiens) (UniProt P23458); test: Inhibition of JAK1 (unknown origin) at 5 uM after 120 mins
Sequence of Tyrosine-protein kinase JAK1 (Homo sapiens) (P23458 whole entry): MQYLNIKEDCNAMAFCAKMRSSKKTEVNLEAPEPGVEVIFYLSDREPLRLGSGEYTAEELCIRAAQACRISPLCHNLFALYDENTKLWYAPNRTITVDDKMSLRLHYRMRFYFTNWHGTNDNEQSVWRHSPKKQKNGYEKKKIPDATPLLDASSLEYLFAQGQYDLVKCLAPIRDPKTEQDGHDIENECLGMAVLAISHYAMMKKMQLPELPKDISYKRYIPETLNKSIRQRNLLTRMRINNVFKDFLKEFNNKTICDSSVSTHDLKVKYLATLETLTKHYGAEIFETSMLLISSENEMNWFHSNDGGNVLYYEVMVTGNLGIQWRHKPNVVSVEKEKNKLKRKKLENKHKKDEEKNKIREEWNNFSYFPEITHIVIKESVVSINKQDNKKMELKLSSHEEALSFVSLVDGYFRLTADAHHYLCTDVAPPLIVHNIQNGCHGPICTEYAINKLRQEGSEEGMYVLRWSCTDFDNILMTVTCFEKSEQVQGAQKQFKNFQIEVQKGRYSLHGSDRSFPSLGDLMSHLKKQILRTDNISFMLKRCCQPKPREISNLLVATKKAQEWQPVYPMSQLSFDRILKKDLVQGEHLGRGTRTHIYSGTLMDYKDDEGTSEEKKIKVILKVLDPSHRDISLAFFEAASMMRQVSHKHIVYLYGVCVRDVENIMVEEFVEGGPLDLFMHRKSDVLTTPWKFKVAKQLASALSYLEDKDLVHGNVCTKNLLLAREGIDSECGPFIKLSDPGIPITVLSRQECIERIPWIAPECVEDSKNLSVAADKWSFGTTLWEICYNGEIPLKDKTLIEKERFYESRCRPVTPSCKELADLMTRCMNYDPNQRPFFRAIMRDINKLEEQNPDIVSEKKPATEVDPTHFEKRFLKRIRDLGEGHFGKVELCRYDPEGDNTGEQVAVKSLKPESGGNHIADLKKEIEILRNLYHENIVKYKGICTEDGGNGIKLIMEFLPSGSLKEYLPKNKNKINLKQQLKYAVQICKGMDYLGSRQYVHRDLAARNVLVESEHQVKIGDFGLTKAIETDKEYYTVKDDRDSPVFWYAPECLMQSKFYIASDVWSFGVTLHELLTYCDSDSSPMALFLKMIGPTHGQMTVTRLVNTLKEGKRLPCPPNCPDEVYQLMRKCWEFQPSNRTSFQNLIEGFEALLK

[14] = Cytotoxicity against HF2003 cells assessed as cell viability at 5 uM after 3 days by Alamar Blue assay; assay type: cell-based; conditions: human, 72 h; procedure, shortened: as §1
[15] = biological target: RAC-alpha serine/threonine-protein kinase (Homo sapiens) (UniProt P31749); test: Inhibition of AKT1 (unknown origin) at 5 uM after 120 mins
Homo sapiens [16] = organism: Homo sapiens; test: Inhibition of MAPK in human 147EF cells after 6 hrs by Western blotting analysis; assay type: cell-based
Homo sapiens [17] = organism: Homo sapiens; test: Inhibition of AKT in human 147EF cells after 6 hrs by Western blotting analysis; assay type: cell-based
[18] = biological target: Epidermal growth factor receptor (Homo sapiens) (UniProt P00533); test: Inhibition of EGFR in human 147EF cells after 6 hrs by Western blotting analysis; assay type: cell-based
Sequence of Epidermal growth factor receptor (Homo sapiens) (P00533 whole entry): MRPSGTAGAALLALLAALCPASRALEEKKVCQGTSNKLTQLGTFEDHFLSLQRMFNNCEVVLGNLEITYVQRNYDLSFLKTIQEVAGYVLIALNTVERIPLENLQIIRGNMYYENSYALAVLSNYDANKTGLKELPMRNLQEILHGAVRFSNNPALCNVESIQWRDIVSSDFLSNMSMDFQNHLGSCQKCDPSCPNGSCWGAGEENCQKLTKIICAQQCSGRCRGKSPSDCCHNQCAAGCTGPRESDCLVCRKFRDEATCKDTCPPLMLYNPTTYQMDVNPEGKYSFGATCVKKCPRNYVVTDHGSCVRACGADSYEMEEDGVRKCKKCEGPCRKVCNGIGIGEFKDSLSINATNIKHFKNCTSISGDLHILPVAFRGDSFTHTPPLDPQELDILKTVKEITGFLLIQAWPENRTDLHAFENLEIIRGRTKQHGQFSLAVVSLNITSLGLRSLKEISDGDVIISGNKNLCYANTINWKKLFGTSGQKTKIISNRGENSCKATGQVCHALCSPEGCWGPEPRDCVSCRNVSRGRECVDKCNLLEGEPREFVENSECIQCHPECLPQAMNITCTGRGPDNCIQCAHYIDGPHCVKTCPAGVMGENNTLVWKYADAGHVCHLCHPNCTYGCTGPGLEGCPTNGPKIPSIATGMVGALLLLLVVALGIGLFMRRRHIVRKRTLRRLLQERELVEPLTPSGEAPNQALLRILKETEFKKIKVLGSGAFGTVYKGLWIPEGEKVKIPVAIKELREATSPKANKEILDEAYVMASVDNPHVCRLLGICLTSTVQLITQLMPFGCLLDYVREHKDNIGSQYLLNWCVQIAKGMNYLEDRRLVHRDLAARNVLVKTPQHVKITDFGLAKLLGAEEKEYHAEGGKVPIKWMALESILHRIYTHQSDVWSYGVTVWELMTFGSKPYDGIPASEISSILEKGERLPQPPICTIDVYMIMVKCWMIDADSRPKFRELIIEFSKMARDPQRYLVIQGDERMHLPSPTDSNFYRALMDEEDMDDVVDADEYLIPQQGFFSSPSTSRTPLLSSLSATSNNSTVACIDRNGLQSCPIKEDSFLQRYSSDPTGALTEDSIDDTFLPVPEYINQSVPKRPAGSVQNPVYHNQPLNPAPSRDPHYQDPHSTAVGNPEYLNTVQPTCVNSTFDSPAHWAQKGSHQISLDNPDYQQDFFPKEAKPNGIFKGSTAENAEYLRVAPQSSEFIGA

Structure (SMILES)	inhibition [1]	IC50 (cells)	IC50 [2]	IC50 [3]	IC50 [4]	IC50 [5]	IC50 [6]	further results
CN(CC(=O)N(Cc1ccc(C2CCCCC2)cc1)c1ccc(C(=O)O)c(F)c1)S(=O)(=O)c1c(F)c(F)c(F)c(F)c1F	–	90 nM	438 nM	214 nM	100 nM	592 nM	202 nM	Ki [1]: 10000 nM
CC(=O)OCOC(=O)c1ccc(N(Cc2ccc(C3CCCCC3)cc2)C(=O)CN(C)S(=O)(=O)c2c(F)c(F)c(F)c(F)c2F)cc1	inactive	–	–	–	–	–	–	–
CN(CC(=O)N(Cc1ccc(C2CCCCC2)cc1)c1ccccc1)S(=O)(=O)c1c(F)c(F)c(F)c(F)c1F	inactive	–	–	–	–	–	–	–

Further lines, with some results ahead:

inhibition [1]	IC50 (cells)	Structure (SMILES)	IC50 [2]	IC50 [3]	IC50 [4]	IC50 [5]	IC50 [6]	further results
inactive	–	CCOC(=O)C(=O)Nc1ccc(N(Cc2ccc(C3CCCCC3)cc2)C(=O)CN(C)S(=O)(=O)c2c(F)c(F)c(F)c(F)c2F)cc1	–	–	–	–	–	–
inactive	–	CCOC(=O)c1ccc(N(Cc2ccc(C3CCCCC3)cc2)C(=O)CN(C)S(=O)(=O)c2c(F)c(F)c(F)c(F)c2F)cc1	–	–	–	–	–	–
inactive	272 nM	CC(=O)Oc1cc(N(Cc2ccc(C3CCCCC3)cc2)C(=O)CN(C)S(=O)(=O)c2c(F)c(F)c(F)c(F)c2F)ccc1C(=O)O	1080 nM	436 nM	100 nM	1140 nM	332 nM	inhibition [7]: 50%; inhibition [8]: inactive; inhibition [9]: 50%; inhibition [10]: inactive; Activity [11]: Non-toxic; inhibition [12]: inactive; inhibition [13]: inactive; Activity [14]: Non-toxic; inhibition [15]: inactive; inhibition (Homo sapiens [16]): inactive; inhibition (Homo sapiens [17]): inactive; inhibition [18]: inactive
